The sample as a whole holds a higher share of hits than the screen did.
Avidin bead fluor – avidin bead compound fluorescence profile | Avidin beads, compound fluorescence 488/530 nm, flow cytometry; hits give high values | fluorescence (KMESF) at 10 µM | 220,000 tested, 0.38% active; in the data active means fluorescence above about 47
ABCG2 block – inhibitors of human ABCG2 transporter, ABCB1 counter-screen. Q9UNQ0. IgMXP3 cells, JC-1 efflux, flow cytometry. inhibition, % at 6.6 µM. 190,000 tested, 0.1% active;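 active means inhibition above 80%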;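 further: 0% = DMSO and 100% = nicardipine control wells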
Target sequence (Q9UNQ0 whole entry, looked up): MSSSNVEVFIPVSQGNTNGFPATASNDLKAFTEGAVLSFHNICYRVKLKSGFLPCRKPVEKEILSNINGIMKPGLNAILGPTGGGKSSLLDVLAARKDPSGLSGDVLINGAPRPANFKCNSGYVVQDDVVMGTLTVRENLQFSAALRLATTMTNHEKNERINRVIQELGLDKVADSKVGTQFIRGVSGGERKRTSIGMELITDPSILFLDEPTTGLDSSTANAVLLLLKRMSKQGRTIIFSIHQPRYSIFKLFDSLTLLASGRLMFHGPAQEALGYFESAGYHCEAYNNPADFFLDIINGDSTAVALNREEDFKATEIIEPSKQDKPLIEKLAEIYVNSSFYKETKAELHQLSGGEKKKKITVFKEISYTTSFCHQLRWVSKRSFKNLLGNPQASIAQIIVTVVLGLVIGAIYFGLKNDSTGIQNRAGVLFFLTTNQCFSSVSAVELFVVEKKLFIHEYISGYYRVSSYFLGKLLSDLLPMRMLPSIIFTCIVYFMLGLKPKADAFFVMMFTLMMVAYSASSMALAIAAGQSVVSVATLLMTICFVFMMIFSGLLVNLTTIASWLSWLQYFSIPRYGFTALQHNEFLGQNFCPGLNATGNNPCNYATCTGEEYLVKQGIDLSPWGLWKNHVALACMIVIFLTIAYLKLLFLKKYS
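Times: 10 min at 25 °C | Test system: Two drug-resistant human cell lines, ABCG2 and ABCB1 | Quantity: 3 million cells/mL final, two lines in 1:1 ratio | Signal: Flow cytometry, 530 nm JC-1 signal | Dosing: Compound at 6.6 µM | Controls: Nicardipine and DMSO wells | Reagent: JC-1 as fluorescent efflux pump substrate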
ABCB1 block – human ABCB1 inhibition, ABCG2 as counter-screen; P08183; CCRF-Adr cells, JC-1 efflux, flow cytometry; inhibition, % at 6.6 µM; 190,000 tested, 0.067% active; AID 1326; in the data active means inhibition above about 40%;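 further: 0% = vehicle and 100% = reference inhibitor; higher value means more JC-1 retained so stronger ABCB1 efflux block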
L major viab – Leishmania major promastigote growth inhibition; inhibition, % at 10 µM; 200,000 tested, 9% active; AID 1063; Leishmania major promastigotes, resazurin fluorescence viability;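 further: promastigotes grown with compound for 44 hours at 28 °C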
GSH bead fluor – GSH bead compound fluorescence profile | fluorescence (KMESF) at 10 µM | GSH beads flow cytometry, compound fluorescence 488/530 nm; hits give high values | AID 1776 | 190,000 tested, 0.25% active; in the data active means fluorescence above about 89;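 further: glutathione beads carrying GST-tagged Bcl family fusion proteins plus one bare bead set; values are compound well signal with DMSO vehicle wells as background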
PKD1 inh – blocks activity of human protein kinase D1; Q15139; inhibition, % (no concentration beside the values); 200,000 tested, 0.056% active; AID 797; PKD1 kinase fluorescence polarization assay
Numbers without * were called inactive. Unless noted, no stated cut-off is given here; in the data, active means inhibition above about 50%; inactive means the rest.

Screening CC(C)CCN1CCN(C2CCN(c3ccc4c(c3)OCO4)CC2)CC1CCO (configuration not stated) returned Avidin bead fluor 7, ABCG2 block 3, ABCB1 block 1, L major viab 6, GSH bead fluor 16 and PKD1 inh 3.
COc1ccc(OC)c(S(=O)(=O)Nc2cc(OC)c(Cl)cc2OC)c1 was read as Avidin bead fluor 9, ABCG2 block 8, ABCB1 block 1, L major viab 62*, GSH bead fluor 11 and PKD1 inh -1.
`COc1cc(C)c(Cl)cc1S(=O)(=O)NCCCN1CCOCC1` gave Avidin bead fluor 24, ABCG2 block 8, ABCB1 block 0, L major viab 86*, GSH bead fluor 23 and PKD1 inh -3.
Nc1ccc(/C=C/C(=O)c2ccco2)cc1 was read as Avidin bead fluor 6, ABCG2 block -3, ABCB1 block 0, L major viab 51*, GSH bead fluor 7 and PKD1 inh -8.
For O=C(c1ccc(Cl)cc1)C1CCCN(Cc2cnn(-c3ccccc3)c2)C1 (configuration not stated) the results were Avidin bead fluor 7, ABCG2 block 0, ABCB1 block 1, L major viab 84*, GSH bead fluor 18 and PKD1 inh -8.
`O=C(CSc1ncn[nH]1)N(C1CCCCC1)C1CCCCC1` gave Avidin bead fluor 11, ABCG2 block 2, ABCB1 block 1, L major viab 4, GSH bead fluor 36 and PKD1 inh 0.
Screening Oc1c(CN2CCN(c3ccccn3)CC2)cc(Cl)c2cccnc12 returned Avidin bead fluor 10, ABCG2 block 0, ABCB1 block 0, L major viab 100*, GSH bead fluor 15 and PKD1 inh -6.
For O=S(=O)(N1CCCCC1)n1nnc2ccccc21 the results were Avidin bead fluor 49*, ABCG2 block 1, ABCB1 block 0, L major viab 2, GSH bead fluor 10 and PKD1 inh 2.
Screening COC(=O)C1=C(C)NC2=C(C(=O)CC(C)(C)C2)C1c1cn(Cc2ccc(Br)cc2)nc1-c1ccccc1 (configuration not stated) returned Avidin bead fluor 9, ABCG2 block 5, ABCB1 block 9, L major viab 99*, GSH bead fluor 8 and PKD1 inh 1.
For COc1ccc(NC(=S)N(CCCN2CCCC(C)C2)Cc2cccs2)cc1 (configuration not stated) the results were Avidin bead fluor 10, ABCG2 block -1, ABCB1 block 0, L major viab 95*, GSH bead fluor 15 and PKD1 inh 0.
For C=CCn1c(SCc2cc(C(C)=O)ccc2OCC)nc2ccccc2c1=O the results were Avidin bead fluor 0, ABCG2 block 7, ABCB1 block 3, L major viab 97*, GSH bead fluor 5 and PKD1 inh 10.
For Cc1cccc(C)c1NC(=O)CS(=O)CC(=O)NC1CCN(Cc2ccccc2)CC1 (configuration not stated) the results were Avidin bead fluor 21, ABCG2 block 1, ABCB1 block 0, L major viab -4, GSH bead fluor 24 and PKD1 inh 11.
`Cn1nc(C(F)(F)F)c(C#N)c1N1CCN(c2ccccc2F)CC1` gave Avidin bead fluor 8, ABCG2 block 10, ABCB1 block 1, L major viab 3, GSH bead fluor 11 and PKD1 inh -7.
C=CCOc1ccc(Br)cc1CNCCO was read as Avidin bead fluor 3, ABCG2 block 1, ABCB1 block 0, L major viab 9, GSH bead fluor 8 and PKD1 inh -7.
CCOc1cc(/C=N/NC(=O)COc2ccc(Cl)cc2)ccc1OS(=O)(=O)c1ccccc1 was read as Avidin bead fluor 11, ABCG2 block 1, ABCB1 block 0, L major viab 96*, GSH bead fluor 6 and PKD1 inh 2.
`CCOC(=O)N1CCN(CC(O)COC2CC(C)CCC2C(C)C)CC1` (configuration not stated) gave Avidin bead fluor 36, ABCG2 block 0, ABCB1 block 0, L major viab 95*, GSH bead fluor 18 and PKD1 inh -3.
Screening C=CCNC(=O)C(=O)c1cccn1-c1ccsc1C(=O)OC returned Avidin bead fluor 16, ABCG2 block 1, ABCB1 block 0, L major viab -5, GSH bead fluor 12 and PKD1 inh -5.
Screening OC(CNC1CCCc2ccccc21)COc1c(Cl)cccc1Cl (configuration not stated) returned Avidin bead fluor 14, ABCG2 block -1, ABCB1 block 7, L major viab 93*, GSH bead fluor 5 and PKD1 inh -9.
O=C(Nc1ccc2c(c1)OCO2)c1cc(-c2ccncc2)nc2ccccc12 was read as Avidin bead fluor 10, ABCG2 block 3, ABCB1 block 1, L major viab 3, GSH bead fluor 10 and PKD1 inh 1.
Screening CNC(=O)C1CC(=O)N(CCc2ccc(OC)cc2)C(=Nc2ccc(OC)cc2)S1 (configuration not stated) returned Avidin bead fluor 7, ABCG2 block 2, ABCB1 block 1, L major viab 29, GSH bead fluor 21 and PKD1 inh -9.
COc1cccc(/C=N/NC(=O)c2cc(C34CC5CC(CC(C5)C3)C4)[nH]n2)c1 was read as Avidin bead fluor 10, ABCG2 block -1, ABCB1 block 0, L major viab 89*, GSH bead fluor 18 and PKD1 inh -6.
Screening CC(=O)c1ccc(Sc2nnnn2-c2ccccc2)c([N+](=O)[O-])c1 returned Avidin bead fluor 13, ABCG2 block 16, ABCB1 block 1, L major viab 100*, GSH bead fluor 10 and PKD1 inh -1.
N=c1n(Cc2ccccc2)c2ccccc2n1CC(O)c1ccco1 (configuration not stated) was read as Avidin bead fluor 36, ABCG2 block 23, ABCB1 block 2, L major viab 89*, GSH bead fluor 29 and PKD1 inh 4.
COc1cc(-c2nnc(Sc3ccc(C(F)(F)F)cc3[N+](=O)[O-])o2)cc(OC)c1OC was read as Avidin bead fluor 72*, ABCG2 block 1, ABCB1 block 0, L major viab 31, GSH bead fluor 19 and PKD1 inh 2.
C/C(=N/NS(=O)(=O)c1ccc(Cl)cc1)c1cccc(NC(=O)c2ccc(Cl)cc2Cl)c1 was read as Avidin bead fluor 18, ABCG2 block 0, ABCB1 block 0, L major viab 97*, GSH bead fluor 12 and PKD1 inh -8.
For COc1cc(C(=O)N2CCN(C(=O)Cc3ccccc3)CC2)cc(OC)c1OC the results were Avidin bead fluor 8, ABCG2 block 0, ABCB1 block 0, L major viab -5, GSH bead fluor 13 and PKD1 inh -17.
`C/C(Cn1nnc([N+](=O)[O-])n1)=N\NC(=O)c1ccccc1` gave Avidin bead fluor 11, ABCG2 block 14, ABCB1 block 1, L major viab 84*, GSH bead fluor 23 and PKD1 inh -2.
`CCOC(=O)c1sc(NC(=O)CSc2nncn2C)nc1C` gave Avidin bead fluor 12, ABCG2 block 3, ABCB1 block 0, L major viab 1, GSH bead fluor 12 and PKD1 inh -3.
Screening CS(=O)(=O)N1CCN(c2c(Cl)cccc2[N+](=O)[O-])CC1 returned Avidin bead fluor 9, ABCG2 block 0, ABCB1 block 0, L major viab -1, GSH bead fluor 8 and PKD1 inh -1.
Screening c1coc(CNc2nc3ccccc3n2CCN2CCOCC2)c1 returned Avidin bead fluor 6, ABCG2 block 13, ABCB1 block 1, L major viab 4, GSH bead fluor 11 and PKD1 inh -10.

Screens (PubChem BioAssay)
